Screens deposited in PubChem BioAssay by The Scripps Research Institute Molecular Screening Center.
Compounds with a hit are over-represented: about 1.9% of the library has one in this group of screens.
M5 ag = agonists of human muscarinic M5 receptor (CHRM5) | P08912 | CHO-K1 hM5 cells, Fluo-8 calcium fluorescence; 0% DMSO wells, 100% maximal acetylcholine response | activation, % at 3 µM | 360,000 compounds, 0.19% hits;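 active means activation above the run's mean over test compounds plus 3 SD, cut at about 23% in these data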;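 further: signal is peak over basal fluorescence ratio across the kinetic read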
CHRM5 PAM = positive allosteric modulators of human muscarinic M5 receptor | P08912 | CHO-K1 hM5, Fluo-8 calcium, ACh EC20 PAM; 0% = ACh EC20, 100% = ACh EC100 | activation, % at 3 µM | 360,000 compounds, 0.3% hits;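 active means activation above the run cutoff, the mean activation of all test compounds plus 3 SD, cut at about 18% in these data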
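Assay system: CHO-K1 hM5 cells. Also added: acetylcholine at EC20 concentration, added after compound. Dosing: 3 µM, single dose. Times: compound preincubation 140 s before EC20 acetylcholine addition. Signal: Fluo-8 calcium fluorescence. Measure: % activation relative to EC20 and EC100 ACh responses. Repeats: singlicate, one well per test compound.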
M4 PAM = CHRM4 positive allosteric modulation. P08173. CHO-K1 hM4/Gqi5, Fluo-8 calcium fluorescence, ACh EC20; 0% = ACh EC20, 100% = maximal ACh. activation, % at 3 µM. 360,000 compounds, 0.4% hits. AID 624126;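 active means activation above its plate's cutoff, the mean activation of sample wells plus 3 SD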
Target sequence (P08173 whole entry, looked up): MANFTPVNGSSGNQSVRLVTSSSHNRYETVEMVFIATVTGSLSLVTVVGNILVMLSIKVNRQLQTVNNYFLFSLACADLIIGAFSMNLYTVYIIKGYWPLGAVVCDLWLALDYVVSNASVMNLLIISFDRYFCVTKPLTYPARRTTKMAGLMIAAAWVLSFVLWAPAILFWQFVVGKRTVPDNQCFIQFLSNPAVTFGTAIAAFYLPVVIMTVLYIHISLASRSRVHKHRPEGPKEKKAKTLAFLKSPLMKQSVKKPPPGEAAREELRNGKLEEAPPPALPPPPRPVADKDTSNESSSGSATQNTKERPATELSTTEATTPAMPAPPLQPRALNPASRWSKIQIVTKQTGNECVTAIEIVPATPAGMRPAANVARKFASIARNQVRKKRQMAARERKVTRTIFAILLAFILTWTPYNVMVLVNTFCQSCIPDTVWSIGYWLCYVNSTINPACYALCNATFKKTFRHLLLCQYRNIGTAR
M5 antag = antagonists of human muscarinic M5 receptor (CHRM5). 360,000 compounds, 0.59% hits. inhibition, % at 3 µM. CHO-hM5 cells, Fluo-8 calcium fluorescence, ACh EC80. P08912. AID 624040;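 active means inhibition above a per-plate cutoff, the mean of that plate's test compounds plus 3 SD, cut at about 27% in these data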;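 further: 0% = acetylcholine EC80 with DMSO and 100% = DMSO without agonist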
CHRM4 antagonist = antagonists of human muscarinic M4 receptor (CHRM4). inhibition, % at 3 µM. CHO-hM4 cells, ACh EC80, Fluo-8 calcium fluorescence. AID 624125. 360,000 compounds, 0.73% hits. P08173;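 active means inhibition above its plate's cutoff, the mean inhibition of sample wells plus 3 SD, cut at about 27% in these data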;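 further: 0% = acetylcholine EC80 with DMSO and 100% = DMSO without agonist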
M4 ag = agonists of human muscarinic M4 receptor (CHRM4); 360,000 compounds, 0.14% hits; P08173; AID 624127; CHO-K1 hM4/Gqi5, Fluo-8 calcium fluorescence; vehicle 0%, full acetylcholine response 100%; activation, % at 3 µM;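 active means activation above the run mean over all test wells plus 3 SD, cut at about 32% in these data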;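 further: peak over basal fluorescence ratio per well then scaled between controls; 0% = DMSO wells and 100% = acetylcholine at EC100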
* marks the source's active call; other numbers are inactive results; ! = not active in a repeat.

SMILES	M5 ag	CHRM5 PAM	M4 PAM	M5 antag	CHRM4 antagonist	M4 ag
Cc1ccc(C(=O)OCC(=O)Nc2ccc3c(c2)OCO3)o1	-5.9	20.1*	9.2	-7.0	-1.1	1.4
COc1cccc(OC)c1C(=O)Nc1ccccc1C(=O)N1CCOCC1	-5.0	-12.7	-0.2	33.0*	-1.3	1.1
Cn1nc(C(F)(F)F)c(-c2ccc(F)cc2)c1NC(=O)Nc1ccc(F)cc1	-1.5	-22.6	-13.6	32.9*	9.8	14.7
CC(=O)OCCNc1cc(N2CCN(C)CC2)c2noc3c2c1C(=O)c1ccccc1-3	1.4	-4.9	3.3	6.7	-9.5	-0.1
COc1ccc(-c2csc(NC(=O)c3ccccc3NS(=O)(=O)c3ccc(C)cc3)n2)cc1	1.8	-19.0	-27.6	32.9*	19.2	13.4
CC(=O)CSc1ncnc2sc3c(c12)CCC(C)C3 (stereo unspecified)	-7.9	11.4	22.7*	-8.2	-13.9	-1.0
CC(=O)c1ccc(N2CCN(C(=S)Nc3ccc(Oc4ccccc4)cc3)CC2)cc1	2.5	-30.9	-21.1	34.8*	18.5	13.4
CCOC(=O)C1=CCN(S(=O)(=O)c2ccccc2C)C1c1cccc(Cl)c1 (stereo unspecified)	-5.9	-7.3	-4.0	0.3	4.2	1.6
CCC(=O)Nc1cccc(NC(=O)CSc2nnc(C3CC3)n2C)c1	4.2	36.1*	1.8	-7.3	-13.5	1.0
CCOC(=O)c1c(O)cc(C)cc1Nc1ccccc1	-0.6	-8.0	-10.3	12.7	7.5	-1.4
COc1ccc([C@H]2CC(=O)C[C@@H](CCn3cc(-c4ccccn4)nn3)O2)cc1	1.5	4.1	5.4	-7.1	-9.0	0.9
CC1CN(CCC(=O)Nc2ccccc2F)CC(C)O1 (stereo unspecified)	-0.1	-1.2	5.9	-1.2	-8.8	0.4
N#Cc1cccc(NC(=O)c2cc(C3CCCCN3C(=O)c3ccc4c(c3)CCO4)on2)c1 (stereo unspecified)	-1.5	-11.5	-3.1	11.6	-0.5	12.8
Cc1ccc(Cn2nnc3c(=O)[nH]c(C4CCN(S(=O)(=O)c5ccc(F)cc5)CC4)nc32)cc1	-2.4	-2.3	-30.8	5.3	32.3*	-1.5
O=C(CC1C(=O)NCCN1CC1CCCCC1)NCc1ccc(F)cc1F (stereo unspecified)	-1.0	11.8	4.3	-7.2	-10.3	1.3
CCOC(=O)Cc1cc(=O)[nH]n(-c2ccccc2)c1=O	-1.2	0.4	7.1	9.2	4.6	0.6
Cc1ccnc(NS(=O)(=O)c2ccc(NC(=O)C3CC3)cc2)n1	1.4	3.0	-1.3	5.2	-0.8	0.6
CC(C)N1CCN(C(=O)c2ccc(NC(=O)c3ccc(Br)o3)cc2)CC1	2.8	20.3*	9.9	-1.7	-0.3	1.4
O=C(c1cccc(S(=O)(=O)N2CCOCC2)c1)N1CCC(Cc2ccccc2)CC1	0.9	-1.6	4.6	1.4	-18.5	5.1
CCCCn1nnnc1C(c1cccc2ccccc12)N1CCN(C/C=C/c2ccccc2)CC1 (stereo unspecified)	-6.1	-22.8	-16.8	96.4*	83.8*	0.9
CCCOc1ccc(/C=C/C(=O)O)cc1OC	0.8	-0.3	19.3*	6.6	-15.3	0.7
O=C(COC(=O)C1(c2ccccc2)CC1)NNC(=O)c1ccccc1F	1.5	0.3	3.8	2.7	-14.1	0.7
CCN(CC)S(=O)(=O)c1ccc(NC(=O)c2cc(-c3cccs3)nc3ccccc23)cc1	-1.0	-9.5	-2.2	16.8	0.2	6.2
O=S1(=O)N[C@@H](Cc2ccccc2)COc2cc(N3CC[C@H](O)C3)ccc21	9.1	-0.6	5.6	6.6	0.2	3.3
CN1CCN(c2ccc([N+](=O)[O-])cc2C(=O)c2ccc(Br)cc2)CC1	-7.2	-18.1	-2.9	37.5*	-9.2	3.6
SMILES	M5 ag	CHRM5 PAM	M4 PAM	M5 antag	CHRM4 antagonist	M4 ag
CN(Cc1cn(Cc2ccc(F)cc2)nn1)C1CN(Cc2cn(Cc3ccc(F)cc3)nn2)S(=O)(=O)C1 (stereo unspecified)	-1.4	-9.8	-0.5	3.3	2.7	2.3
C1CCC(C(CC2CCCCN2)C2CCCCC2)CC1 (stereo unspecified)	2.2	-16.9	-15.1	14.3	34.7*!	11.1
CCOc1ccc(CCN2C(=S)N([C@@H](CC(C)C)CN3CCCC3CN3C(=S)NC[C@@H]3Cc3ccc(O)cc3)C[C@@H]2Cc2ccc(O)cc2)cc1 (stereo partly specified)	0.0	-3.2	3.1	2.5	-11.5	0.4
O=C(O)c1cc(C(=O)O)cc(N2C(=O)CSC2=S)c1	-5.9	12.8	17.3*	-7.9	5.4	1.5
O=C(c1ccc(=O)oc1)N1CCN(C(c2ccccc2)c2ccccc2)CC1	-6.9	-22.8	-14.0	35.6*	42.7*	3.0
CCCc1c(-c2cccc(Br)c2)ncn1Cc1cccc(-c2ccccc2)c1	0.2	-13.1	-14.4	13.4	6.4	3.4
O=C(NCCCCc1ccccc1)c1ccc(Br)o1	0.0	-4.2	9.1	9.7	-8.6	0.7
Cc1ccc(S(=O)(=O)N2CCN(C(=O)CC(C)n3nc(C)c(Cl)c3C)CC2)cc1C (stereo unspecified)	-1.7	2.4	8.0	-4.1	-4.9	3.9
CC1CCN(Cc2ccc(NC(=O)C3CCN(c4nnc(-n5cccc5)s4)CC3)cc2)CC1	-5.1	-5.3	-16.1	-4.4	33.3*	4.6
O=C(O)c1ccc(N2C(=O)CSC2=S)cc1	0.3	-4.5	-3.9	13.3	-11.6	7.0
O=C(NCc1ccncc1)C1CCN(S(=O)(=O)c2ccc(Cl)c(C(F)(F)F)c2)CC1	1.0	-3.2	-4.7	-0.3	6.1	1.1
Cc1ccc(C(=O)CN2C(=O)NC3(CCCCCC3)C2=O)c(C)c1	-5.8	-0.9	-3.8	-7.7	1.0	0.8
O=C(CCCCCn1c(=O)[nH]c2ccsc2c1=O)N1CCCCC1	-8.4	-8.9	3.6	5.1	-0.2	1.1
NC(=O)c1ccc[n+](CCC[n+]2cccc(C(N)=O)c2)c1	-0.7	1.2	16.3	-8.6	-15.9	1.3
CCOc1ccc(-n2c(SCC(=O)Nc3ccc(C(=O)O)cc3)nc3ccccc3c2=O)cc1	-2.7	-4.1	-5.4	9.4	9.6	0.1
CCCCCC#CCN1CCN(C23CC4CC(CC(C4)C2)C3)CC1	-9.8	-15.9	-14.1	10.0	30.0*	1.5
CC1CN(C(=O)/C=C/c2ccc(SC(F)F)cc2)CC(C)O1 (stereo unspecified)	-0.4	2.3	-2.6	-7.4	-8.3	5.4
COc1cccc(NC(=O)c2ccc(N3C(=O)C4CCC(C)CC4C3=O)cc2)c1 (stereo unspecified)	-0.9	-13.2	-3.9	29.2*	-20.5	19.4
Nc1ccc(O)c(-c2nc3ccccc3s2)c1	-1.2	-4.2	-1.8	5.5	4.2	0.3
Cc1cc(-c2nnc(SCC(=O)Nc3nccs3)o2)no1	6.5	19.8*	16.1	-14.7	13.4	-1.4
